In ChEMBL document CHEMBL4376902, “CN128: A New Orally Active Hydroxypyridinone Iron Chelator” (J Med Chem, 2020):

Key:
[1] = Apparent volume of distribution in Sprague-Dawley rat at 300 umol/kg, po measured up to 1440 mins by LC/MS/MS analysis; format: ADME, organism-based; conditions: in vivo, 24 h
[2] = Cmax in Sprague-Dawley rat at 600 umol/kg, po measured up to 1440 mins by LC/MS/MS analysis; format: ADME, organism-based; design: dose 600 umol/kg, route oral; conditions: in vivo
[3] = Binding affinity to Mg2+ ion assessed as pM value by spectrophotometric titration method
[4] = Toxicity in Sprague-Dawley rat assessed as induction of histopathological changes in pancreas at 25 to 116 mg/kg, po dosed daily for 4 weeks during chronic 4 week toxicity test; format: organism-based; conditions: in vivo, 672 h
[5] = Apparent clearance in Sprague-Dawley rat at 300 umol/kg, po measured up to 1440 mins by LC/MS/MS analysis; format: ADME, organism-based; conditions: in vivo, read-out: CL(app) (converted)
[6] = tested on: Mus musculus; test: Toxicity in mouse assessed as reduction in total white cell counts at 200 mg/kg, po dosed once daily for 2 months as 5 days per week schedule; conditions: in vivo, 120 h
[7] = AUC (0 to infinity) in Sprague-Dawley rat at 300 umol/kg, po measured up to 1440 mins by LC/MS/MS analysis; format: ADME, organism-based; design: dose 300 umol/kg, time infinity, route oral; conditions: in vivo, 24 h
[8] = Drug level in rat adrenal gland at 150 umol/kg, po measured measured up to 6 hrs by LC-MS/MS analysis; format: ADME, organism-based; conditions: in vivo
Procedure, shortened: (§1)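 Single oral dose of 150 μmol/kg to SD rats, half male and half female, n=6 per group. Rats decapitated at 10 min, 30 min, 2 h and 6 h. Tissues dissected, saline-washed, weighed and homogenised in acetonitrile/water 1:9 (125 mg/mL). Drug level measured against plasma; mean ± SE.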

[9] = Drug level in rat stomach at 150 umol/kg, po measured measured up to 6 hrs by LC-MS/MS analysis; format: ADME, organism-based; conditions: in vivo; procedure, shortened: as §1
[10] = Drug metabolism in rat liver microsomes assessed as oxidative metabolism incubated for 1 hr relative to deferiprone; format: ADME, Microsome
[11] = Drug metabolism in rat liver microsomes assessed as glucuronidation incubated for 1 hr relative to deferiprone; format: ADME, Microsome
Procedure, shortened: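 Compound incubated 1 h with rat or human liver microsomes, n = 4, mean ± SD. Glucuronide formed given as percentage of total chelator added. Oxidative metabolism assessed separately.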

[12] = Apparent clearance in Sprague-Dawley rat at 600 umol/kg, po measured up to 1440 mins by LC/MS/MS analysis; format: ADME, organism-based; conditions: in vivo, read-out: CL(app) (converted)
[13] = Toxicity in Sprague-Dawley rat assessed as induction of histopathological changes in thymus at 25 to 116 mg/kg, po dosed daily for 4 weeks and measured after additional 4 weeks period in absence of drug; format: organism-based; conditions: in vivo, 672 h
[14] = Binding affinity to Ni2+ ion assessed as pM value by spectrophotometric titration method
[15] = Drug level in rat intestine at 150 umol/kg, po measured measured up to 6 hrs by LC-MS/MS analysis; format: ADME, organism-based; conditions: in vivo; procedure, shortened: as §1
[16] = Apparent volume of distribution in Sprague-Dawley rat at 150 umol/kg, po measured up to 1440 mins by LC/MS/MS analysis; format: ADME, organism-based; conditions: in vivo, 24 h
[17] = Binding affinity to Fe3+ ion assessed as affinity constant by spectrophotometric titration method
Procedure, shortened: (§2)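 Automated spectrophotometric titration with 0.1 M KOH in 0.1 pH steps, 3 min equilibration per step, 50 mm cuvette, iron complexes at ca. 40 µM. Titrated in competition with metal hydrolysis species up to pH 12.0. Hydrolysis constants taken from critical compilations. Iron spectra fitted over 400–700 nm.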

[18] = Genotoxicity in Salmonella typhimurium by Ames test; format: toxicity; conditions: salmonella enterica subsp. enterica serovar typhimurium
[19] = Ratio of drug level in liver to plasma in rat at 150 umol/kg, po measured within 10 mins by LC-MS/MS analysis; format: ADME, organism-based; conditions: liver and plasma
Procedure, shortened: (§3)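 SD rats (half male, half female, n = 6 per group) given a single oral 150 μmol/kg dose. Killed at 10 min, 30 min, 2 h or 6 h; tissues washed in saline, weighed and homogenised in acetonitrile/water 1:9 (125 mg/mL). Tissue levels compared with plasma.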

[20] = Binding affinity to Cu2+ ion assessed as affinity constant by spectrophotometric titration method
[21] = Toxicity in Sprague-Dawley rat assessed as induction of histopathological changes in pancreas at 25 to 116 mg/kg, po dosed daily for 4 weeks and measured after additional 4 weeks period in absence of drug; format: organism-based; conditions: in vivo, 672 h
[22] = Ratio of drug level in adrenal gland to plasma in rat at 150 umol/kg, po measured within 10 mins by LC-MS/MS analysis; format: ADME, organism-based; conditions: adrenal gland and plasma; procedure, shortened: as §3
[23] = Apparent clearance in Sprague-Dawley rat at 150 umol/kg, po measured up to 1440 mins by LC/MS/MS analysis; format: ADME, organism-based; conditions: in vivo, read-out: CL(app) (converted)
[24] = AUC (0 to infinity) in Sprague-Dawley rat at 75 umol/kg, po measured up to 1440 mins by LC/MS/MS analysis; format: ADME, organism-based; design: dose 75 umol/kg, route oral, time infinity; conditions: in vivo, 24 h
[25] = AUC (0 to infinity) in Sprague-Dawley rat at 600 umol/kg, po measured up to 1440 mins by LC/MS/MS analysis; format: ADME, organism-based; design: dose 600 umol/kg, time infinity, route oral; conditions: in vivo, 24 h
[26] = tested on: Mus musculus; test: Toxicity in mouse assessed as effect on platelet population at 200 mg/kg, po dosed once daily for 2 months as 5 days per week schedule; conditions: in vivo, 120 h
[27] = Drug metabolism in rat bile assessed as (2S,3S,4S,5R,6R)-3,4,5-trihydroxy-6-[(2R)-2-(3-hydroxy-2-methyl-4-oxo-1-pyridyl)-3-phenylpropoxy]tetrahydropyran-2-carboxylic acid formation at 150 umol/kg, po by LC/TOF/MS/MS analysis; format: ADME, organism-based; conditions: in vivo
Procedure, shortened: (§4)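 Bile collected from rats after an oral dose of 150 μmol/kg. Metabolites characterised by β-glucuronidase hydrolysis and LC-TOFMS/MS. M2/M1 ratio followed over 8 h.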

[28] = tested on: Mus musculus; test: Toxicity in mouse assessed as increase in reticulocyte population at 200 mg/kg, po dosed once daily for 2 months as 5 days per week schedule; conditions: in vivo, 120 h
[29] = Binding affinity to Ni2+ ion assessed as affinity constant by spectrophotometric titration method; procedure, shortened: as §2
[30] = Drug metabolism in rat bile assessed as (2S,3S,4S,5R,6S)-6-[[1-[(1R)-1-benzyl-2-hydroxyethyl]-2-methyl-4-oxo-3-pyridyl]oxy]-3,4,5-trihydroxy-tetrahydropyran-2-carboxylic acid formation at 150 umol/kg, po by LC/TOF/MS/MS analysis; format: ADME, organism-based; conditions: in vivo; procedure, shortened: as §4
[31] = Binding affinity to Zn2+ ion assessed as affinity constant by spectrophotometric titration method
[32] = Toxicity in Sprague-Dawley rat assessed as induction of histopathological changes in bone marrow at 25 to 116 mg/kg, po dosed daily for 4 weeks and measured after additional 4 weeks period in absence of drug; format: organism-based; conditions: in vivo, 672 h
[33] = Apparent volume of distribution in Sprague-Dawley rat at 600 umol/kg, po measured up to 1440 mins by LC/MS/MS analysis; format: ADME, organism-based; conditions: in vivo, 24 h

`Cc1c(O)c(O)cc[n+]1[C@@H](CO)Cc1ccccc1.[Cl-]` showed a Vz [1] of 3.72 L/kg, a Cmax [2] of 70 µg/mL and a pM [3] of 7.59. For the same compound, the Activity [4] was “Toxic”, the CL/F [5] was 15.3 mL/min/kg and the Activity [6] was “Non-Toxic”. For the same compound, the AUC [7] was 89800 ng·h/mL, the Drug uptake [8] was “Not Active” and the Drug uptake [9] was “Not Active”. For the same compound, the Drug metabolism [10] was “Metabolite_Detected”, the Drug metabolism [11] was “Metabolite_Detected” and the CL/F [12] was 15.2 mL/min/kg. For the same compound, the Activity [13] was “Non-Toxic”, the pM [14] was 6.17 and the Drug uptake [15] was “Not Active”. For the same compound, the Vz [16] was 5.29 L/kg, the K [17] was 19.8 pM and the log K [17] was 14.8. For the same compound, the Activity [18] was “Non-Toxic”, the Kp at 10 min [19] was 3.3 to 8.8 and the K [20] was 8.31 pM. The log K [20] was 10.4, the Activity [21] was “Non-Toxic” and the Kp at 10 min [22] was 3.3 to 8.8. For the same compound, the CL/F [23] was 19 mL/min/kg, the AUC [24] was 16400 ng·h/mL and the AUC [25] was 181000 ng·h/mL. The Activity [26] was “Non-Toxic”, the Drug metabolism [27] was “Metabolite_Detected” and the Activity [28] was “Non-Toxic”. The log K [29] was 6.92, the Drug metabolism [30] was “Metabolite_Detected” and the K [31] was 6.15 pM. For the same compound, the log K [31] was 7.05, the Activity [32] was “Non-Toxic” and the Vz [33] was 4.29 L/kg.
